The text below walks through data of PMC6506245 (Science Advances, 2019).

Read-outs that look alike come from different tables or passages of the source. Bridge positions count the residues as written; N and C are the ends. Square brackets hold non-standard residues; d marks the D form. Peptide text beside a SMILES is read from it. * marks the point of attachment. Biotin = O=C1N[C@H]2[C@H](CS[C@H]2CCCCC(=O)*)N1; 2Nal = N[C@@H](Cc1ccc2ccccc2c1)C(=O)O; S5 = C=CCCC[C@](C)(N)C(=O)O

By Kd is commonly meant a measure of binding affinity in units of concentration. The low end stands for tighter binding, the high end for weaker binding. By IC50 is commonly meant the concentration that gives 50% inhibition. What is called fraction remaining is the share of the starting amount still present when the sample was taken. High values mean greater stability, low ones a greater loss. In general, bioavailability refers to the share of a dose that reaches the circulation, judged against a reference dose that is usually intravenous. Lower therefore signals little systemic uptake. As usually defined, the half-life is the time in which the quantity being followed falls by half.

In data set [1] the target is T1, β-cat (Homo sapiens, UniProt P35222).
T1 sequence (P35222 1-781): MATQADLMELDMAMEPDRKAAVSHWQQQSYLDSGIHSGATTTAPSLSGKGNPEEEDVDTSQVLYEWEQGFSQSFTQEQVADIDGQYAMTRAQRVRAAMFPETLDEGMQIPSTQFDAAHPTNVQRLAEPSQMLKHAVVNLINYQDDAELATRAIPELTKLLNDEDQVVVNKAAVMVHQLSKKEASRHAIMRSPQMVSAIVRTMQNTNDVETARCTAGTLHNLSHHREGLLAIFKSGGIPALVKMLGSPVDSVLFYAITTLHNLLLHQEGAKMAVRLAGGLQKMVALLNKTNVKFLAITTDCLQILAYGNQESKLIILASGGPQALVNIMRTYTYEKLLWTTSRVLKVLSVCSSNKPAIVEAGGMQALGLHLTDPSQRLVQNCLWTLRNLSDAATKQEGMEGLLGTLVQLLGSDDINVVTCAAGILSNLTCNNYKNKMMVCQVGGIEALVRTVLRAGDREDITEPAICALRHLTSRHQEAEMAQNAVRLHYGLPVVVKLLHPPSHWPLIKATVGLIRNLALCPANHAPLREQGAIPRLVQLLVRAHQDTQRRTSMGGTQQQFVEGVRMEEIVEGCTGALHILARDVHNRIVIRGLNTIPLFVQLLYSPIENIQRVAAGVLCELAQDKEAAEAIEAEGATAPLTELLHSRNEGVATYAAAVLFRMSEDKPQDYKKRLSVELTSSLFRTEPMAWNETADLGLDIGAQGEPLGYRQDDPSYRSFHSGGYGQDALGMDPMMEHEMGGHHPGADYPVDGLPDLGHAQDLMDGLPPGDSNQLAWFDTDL
Put plainly: HTRF binding assay. In general terms: Time-resolved FRET reads energy transfer from a long-lived donor to a nearby acceptor.

In data set [2] the target is T1, β-cat. Description: ALPHA binding assay.
In the next data set the test system is Colo320DM cells. Description: Colo320DM cell viability assay. It counts as cell-based, human. The note with it: read-out: IC50, growth of Colo320DM, 72 h.
The next data set in a line: Plasma stability assay. The format is in vitro ADME, BALB/c nude mice. The note with it: BALB/c nude, mouse.
A further data set is described as follows: PK profiling in mice. The format is in vivo, BALB/c mice.
Data set [3] in a line: Dose-escalating toxicity study. It counts as in vivo, BALB/c mice. A digest of the protocol:
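BALB/c mice received vehicle control or test compound at 10, 15 or 20 mg/kg by i.p. injection, once daily for 14 days. Serum chemistry and hematology were done after the 2-week treatment and compared with vehicle-treated animals.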

Data set [4] has as its target histidine-tagged β-catenin (β-cat) protein (UniProt P35222). Description: AlphaScreen or HTRF. On the technique in general: In Alpha technology, singlet oxygen from a donor bead excites a nearby acceptor bead.

With `CC[C@H](C)[C@H](NC(=O)[C@H](CC(=O)O)NC(=O)[C@H](CCCNC(=N)N)NC(=O)[C@H](CC(C)C)NC(=O)[C@@H](NC(=O)[C@H](CCC(N)=O)NC(=O)[C@H](CC(C)C)NC(=O)[C@H](CO)NC(=O)[C@H](CCCNC(=N)N)NC(=O)[C@H](CCC(=O)O)NC(=O)[C@H](CCCNC(=N)N)NC(=O)[C@H](Cc1c[nH]cn1)NC(=O)[C@H](CCC(=O)O)NC(=O)[C@H](CC(C)C)NC(=O)[C@H](CCC(N)=O)NC(=O)[C@H](CCC(=O)O)NC(=O)[C@H](CCC(N)=O)NC(=O)[C@H](CO)NC(=O)[C@H](CC(C)C)NC(=O)CCCC[C@@H]1SC[C@@H]2NC(=O)N[C@@H]21)[C@@H](C)O)C(=O)N[C@@H](CCC(N)=O)C(=O)N[C@@H](CCCNC(=N)N)C(=O)N[C@@H](CCSC)C(=O)N[C@@H](CC(C)C)C(=O)N[C@@H](Cc1ccccc1)C(=O)O` [BCL9-HD2A] (Biotin-LSQEQLEHRERSLQTLRDIQRMLF-OH), the equilibrium dissociation constant (Kd) is 38.3 nM at β-cat [1] and 14.3 nM at β-cat [2].
On to `O=C1[C@H](Cc2ccc(O)cc2)N2C(=O)CCN(C(=O)NCc3ccccc3)[C@H]2CN1Cc1cccc2ccccc12` [ICG-001], for which the 50% inhibitory concentration (IC50) in the data set on Colo320DM cells (CellTiter-Glo) came to 15000 nM.
For `Cc1cc(-c2ncc(CC(=O)Nc3ccc(-c4cnccn4)cn3)cc2C)ccn1` [LGK-974], the 50% inhibitory concentration (IC50) with Colo320DM cells (Homo sapiens, COLO 320DM) was determined as 18500 nM.
As to `CCN(CC)CCOC(=O)c1ccc(N)cc1` [Procaine, reference compound], the fraction remaining at 1 h, 2 µM in the data set “Plasma stability assay” was 0.02%.
Take `CCCC[C@H](NC(=O)[C@H](CCCNC(=N)N)NC(=O)[C@H](CCC(N)=O)NC(=O)[C@@H](NC(=O)[C@]1(C)CCCC=CCCC[C@](C)(NC(=O)[C@H](CC(C)C)NC(=O)[C@H](CO)NC(=O)[C@H](CCCNC(=N)N)NC(=O)[C@H](CCC(=O)O)NC(=O)[C@H](CCCNC(=N)N)NC(=O)[C@H](Cc2c[nH]cn2)NC(=O)[C@H](CCC(=O)O)NC(=O)[C@H](CC(C)C)NC(=O)[C@H](CCC(N)=O)NC(=O)[C@H](CCC(=O)O)NC(=O)[C@H](CCC(N)=O)NC(=O)[C@H](CO)NC(=O)[C@H](CC(C)C)NC(C)=O)C(=O)N[C@@H]([C@@H](C)O)C(=O)N[C@@H](CC(C)C)C(=O)N[C@@H](CCCNC(=N)N)C(=O)N1)[C@@H](C)CC)C(=O)N[C@@H](CC(C)C)C(=O)N[C@@H](Cc1ccccc1)C(N)=O` [SAH-BCL9B]: the dissociation constant Kd on β-cat [1] is 192 nM; at β-cat [2] it was 142 nM.
Regarding `CC[C@H](C)[C@@H]1NC(=O)[C@@](C)(NC(=O)[C@H](CCCNC(=N)N)NC(=O)[C@H](CC(C)C)NC(=O)[C@@H](NC(=O)[C@H](CCC(N)=O)NC(=O)[C@H](CC(C)C)NC(C)=O)[C@@H](C)O)CCCC=CCCC[C@@](C)(C(=O)N[C@@H](CC(C)C)C(=O)N[C@@H](Cc2ccc3ccccc3c2)C(N)=O)NC(=O)[C@H](CCCNC(=N)N)NC(=O)[C@H](CCC(N)=O)NC1=O` [hsBCL9CT-24] (Ac-LQTLR[S5]IQR[S5]L[2Nal]-NH2; staple 6-10), the Kd at β-cat [2] is 4.73 nM. Also, in the data set with Colo320DM cells (CellTiter-Glo), the IC50 is 1450 nM. Further, in “PK profiling in mice” (BALB/c, mouse, plasma, sc, 10 mg/kg), the bioavailability was determined as 56%. Further, in “PK profiling in mice” (i.m. 5 mg/kg, BALB/c mice n = 2, table S2A), the “Terminal t1/2” value came out at 10.6 h. Also, the “survival in toxicity study” value in data set [3] (10, 15, or 20 mg/kg i.p., QD over 14 days) is listed as “All animals survived the duration of study”. Further, the “serum chemistry and hematology versus vehicle control” value in data set [3] (after a 2-week treatment period, 20 mg/kg QD (fig. S4I)) is reported as “no difference”. Besides, in data set [3] (i.p. QD over 14 days (fig. S4C: 10 mg/kg)), the “toxicity in brain, lung, kidney, liver, heart, and spleen tissues by histology” value is recorded as “minimal toxicity”. In the data set “Plasma stability assay”, this compound returned a half-life at 2 µM of 5.13 h.
The compound “hsBCL9CT-24 (hydrocarbon-stapled BCL9-HD2 peptide)” showed a Kd in data set [4] of 4.21 nM.
